A selection follows.
PGC1a Ac signal: raises PGC1a acetylation signal in U2OS cells. U2OS PGC1a acetylation AlphaScreen, overnight. 0.21% of 350,000 active. activation, % at 15.6 µM;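 active = every replicate reaching activation of at least 50%, whatever the mean replicate activation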;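 note: hits raise the AlphaScreen acetylation signal above neutral controls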
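detection = AlphaScreen lysate read | assay system = U2OS cells expressing flag-PGC1a plus GCN5 | input = 7000 cells/well | dosing = one concentration | times = compound overnight at 37 °C, each detection step 1 h RT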
Of the large screens only hits and unclear results are named; the others gave an inactive call.

O=C(Cc1ccc(-n2cccc2)cc1)NCc1cccs1	PGC1a Ac signal 58.1
O=P(CCCCCCCCCP(=O)(c1ccccc1)c1ccccc1)(c1ccccc1)c1ccccc1	none
CCc1cc(C=NC2CCCCC2)c(O)s1	PGC1a Ac signal 60.6
C[C@H]1CN([C@@H](C)CO)C(=O)c2cc(C#CC(C)(C)O)cnc2O[C@@H]1CN(C)C(=O)C1CCC1	none
CCCOc1ccc(/C=C/C(=O)O)cc1OC	none
C=CCn1c(SCC(=O)NCc2ccccc2)nnc1-c1ccccc1O	none
O=C(NCc1ccco1)c1ccc(Cn2c(=O)c3ccccc3n(Cc3ccc(Cl)cc3)c2=O)cc1	PGC1a Ac signal 88
CNC(=O)c1nnsc1S(=O)c1ccc(Cl)cc1 (stereo not given)	PGC1a Ac signal 116.7
CCOc1ccc(S(=O)(=O)/N=C(/Nc2ccc(C(C)=O)cc2)c2ccccc2)cc1	PGC1a Ac signal 65.6
O=C1CC2CS(=O)(=O)CC2N1c1ccc(Cl)cc1Cl (stereo not given)	none
COc1ccc(S(=O)(=O)N(C)C[C@@H]2Oc3ccc(NC(=O)CCN4CCOCC4)cc3C(=O)N([C@H](C)CO)C[C@H]2C)cc1	none
O=C(CCCc1cccs1)NCCc1c[nH]c2ccccc12	none
COc1ccc(NC(=O)N[C@H]2CC[C@@H](CCn3cc(-c4ccccc4F)nn3)O[C@H]2CO)cc1	none
CC(C)C12CN3CC(C(C)C)(CN(C1)C3c1ccc3c(c1)OCO3)C2=O (stereo not given)	PGC1a Ac signal 79.8
CCCN(CC)c1ncnc2[nH]ncc12	none
S=C1NC2=C(CCCC2=C2SCCS2)C(c2ccccc2)N1 (stereo not given)	none
CN1C(C(=O)Nc2ccccn2)=C(O)c2sc(Cl)cc2S1(=O)=O	none
CCCNC(=O)c1nnsc1S(=O)c1ccc(Cl)cc1 (stereo not given)	PGC1a Ac signal 147.5
COc1ccc(C(=O)N/N=C(/C)c2cccc(NC(=O)c3ccccc3F)c2)cc1	none
CCCCCSc1nnc(C)c(=O)[nH]1	none
COc1ccc(N(CC(=O)Nc2ccccc2Cl)S(=O)(=O)c2ccc(C)cc2)cc1OC	none
CCC(=O)N(C)C[C@@H]1Oc2ncc(-c3ccc(C(=O)N(C)C)cc3)cc2C(=O)N([C@H](C)CO)C[C@@H]1C	none
C[C@@H]1CN([C@H](C)CO)C(=O)c2cc(C#CC3CC3)cnc2O[C@H]1CN(C)C(=O)Nc1ccc(F)cc1	none
COc1ccccc1/C=C1\SC(=O)N(CCC(=O)NCCCn2ccnc2)C1=O	PGC1a Ac signal 214.0
CC(NC1c2ccccc2-c2ccccc21)c1ccccc1 (stereo not given)	none
CO[C@H]1CN(C)C(=O)c2ccc(NC(=O)Nc3ccccc3F)cc2OC[C@@H](C)NC[C@@H]1C	none
CC1(C)CC2(CCO1)OC(=O)CC2C(=O)Nc1cccc2ccccc12 (stereo not given)	PGC1a Ac signal 71.6
Cc1ccc(Nc2nc(-c3c(C)nc4ncccn34)cs2)cc1	PGC1a Ac signal 79.6
Cc1ccccc1S(=O)(=O)N[C@H]1CC[C@H](CCn2cc(Cc3ccccc3)nn2)O[C@@H]1CO	none
CC1CCCCN1C(=O)CN(C)S(=O)(=O)c1cccc2nsnc12 (stereo not given)	none
COc1cccc(C(=O)CSc2nnc(CNS(=O)(=O)c3ccc(C)cc3)n2C)c1	none
O=C1NC(=S)S/C1=C\C=C\c1ccc([N+](=O)[O-])o1	PGC1a Ac signal 73
CC(C)c1nnc(NC(=O)CCS(=O)(=O)c2nc(-c3cccs3)cc(C(F)(F)F)n2)s1	PGC1a Ac signal 102.8
CCOC(=O)CN1C(=N)N(c2nc(NC(C)C)nc(OC)n2)CC1=O	none
CN(C)C(=O)C[C@H]1CC[C@@H](NC(=O)C2CCC2)[C@H](CO)O1	none
O=C(O)Cn1cc(C(=O)C(F)(F)F)c2ccccc21	none
Cc1nnc(-c2ccccc2)c(=O)n1/N=C/c1c(O)ccc2ccccc12	none
CC(=O)Oc1ccc(-c2csnn2)cc1	none
COc1ccccc1C(=O)Nc1ccc2c(c1)nc(CCNC(=O)c1ccco1)n2C	PGC1a Ac signal 115.1
COc1ccc(NC(=O)CN(C)C(=O)c2cnc(Cl)c(Cl)c2)cc1	none
CCn1c(C(C)NC(=O)c2ccccc2C)n[nH]c1=S (stereo not given)	none
O=C(Nc1nc(C2C3CC4CC(C3)CC2C4)cs1)c1cc2cc([N+](=O)[O-])ccc2oc1=O (stereo not given)	PGC1a Ac signal 52.5
CN(CC(=O)NCC1CCCO1)S(=O)(=O)c1cc(Cl)ccc1Cl (stereo not given)	none
O=C(CCC1CCCCC1)NCc1cccs1	none
CN(C)c1ccc(/C=N/N(CCC#N)C2=NS(=O)(=O)c3ccccc32)cc1	none
O=C(C[C@H]1CC[C@@H]2[C@H](COC[C@@H](O)CN2S(=O)(=O)c2ccc(F)cc2)O1)NCCN1CCCCC1	none
O=C(Nc1ccc(OC(=O)c2ccccc2)c(-c2nc3ccccc3s2)c1)c1ccccc1	PGC1a Ac signal 106
